{
  "source": "ChEMBL document CHEMBL4017491",
  "about": "“Phthalazino[1,2-b]quinazolinones as p53 Activators: Cell Cycle Arrest, Apoptotic Response and Bak-Bcl-xl Complex Reorganization in Bladder Cancer Cells” (J Med Chem, 2017)",
  "key": {"T-24 [1]": {"system": "T-24", "assay": "Effect on cell cycle distribution in human T24 cells assessed as late necrotic cells at 10 uM after 1 hr by Annexin V-FITC/propidium iodide staining based FACS analysis (reference value: 1.71%)", "type": "functional"}, "T-24 [2]": {"system": "T-24", "assay": "Cell cycle arrest in human T24 cells assessed as accumulation at sub-G1 phase at 1 to 10 uM after 48 hrs by propidium iodide staining based FACS analysis", "type": "functional", "summary_of_the_method": "(§1)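 Cells treated with 1−10 μM for 48 h, trypsinized, and fixed in 70% ethanol. Stained with 50 μg/mL propidium iodide and phase distribution analyzed by flow cytometry. Mean ± SD from three independent measurements.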"}, "T-24 [3]": {"system": "T-24", "assay": "Induction of apoptosis in human T24 cells assessed as activation of caspase-3 at 10 uM by FITC-DEVD-FMK based flow cytometric analysis (reference value: 2.8%)"}, "T-24 [4]": {"system": "T-24", "assay": "Induction of apoptosis in human T24 cells assessed as early apoptotic cells at 5 uM by Annexin V-FITC/propidium iodide based flow cytometric analysis (reference value: 1.79%)", "type": "functional"}, "[5]": {"target": "Cellular tumor antigen p53 (Homo sapiens) (UniProt P04637)", "sequence (P04637 whole entry, looked up)": "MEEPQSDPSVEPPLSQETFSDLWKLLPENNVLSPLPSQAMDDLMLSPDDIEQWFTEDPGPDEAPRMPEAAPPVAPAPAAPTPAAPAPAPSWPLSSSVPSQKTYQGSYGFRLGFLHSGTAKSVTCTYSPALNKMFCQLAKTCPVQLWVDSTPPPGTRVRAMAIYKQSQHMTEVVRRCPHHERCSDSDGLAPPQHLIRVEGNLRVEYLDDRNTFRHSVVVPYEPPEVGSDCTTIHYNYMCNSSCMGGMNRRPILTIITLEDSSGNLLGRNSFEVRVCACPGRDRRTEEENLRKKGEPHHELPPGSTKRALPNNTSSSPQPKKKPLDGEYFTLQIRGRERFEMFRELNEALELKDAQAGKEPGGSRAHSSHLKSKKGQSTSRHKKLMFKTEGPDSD", "assay": "Induction of phospho-p53 accumulation in mitochondria of human T24 cells up to 10 uM after 24 hrs by Western blot method"}, "T-24 [6]": {"system": "T-24", "assay": "Induction of apoptosis in human T24 cells assessed as increase in bim level up to 10 uM after 24 hrs by Western blot analysis", "type": "functional, cell-based", "summary_of_the_method": "(§2)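 T24 cells (3 × 10^5 per well) grown to 85–95% confluence, then exposed 24 h to 0–10 μM. Whole-cell extracts run on SDS-PAGE and blotted to nitrocellulose. Probed with the indicated antibodies and AP-linked anti-rabbit IgG, with ECL detection. Blots stripped and reprobed for β-actin as loading control.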"}, "T-24 [7]": {"system": "T-24", "assay": "Induction of apoptosis in human T24 cells by Annexin V-FITC/propidium iodide based flow cytometric analysis", "type": "functional, cell-based"}, "T-24 [8]": {"system": "T-24", "assay": "Effect on cell cycle distribution in human T24 cells assessed as live cells at 10 uM after 1 hr by Annexin V-FITC/propidium iodide staining based FACS analysis (reference value: 98.3%)", "type": "functional"}, "NCI-H460": {"system": "NCI-H460", "assay": "Antiproliferative activity against human NCI-H460 cells by MTT assay", "type": "functional, cell-based", "summary_of_the_method": "(§3)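 Cell lines cultured in RPMI 1640 with 10% FBS. Viability read by MTT (5 mg/mL, 4 h at 37 °C), with formazan dissolved in DMSO and absorbance taken at 490 nm. Viability (%) = A490 treated / A490 control × 100. IC50 taken from dose-response curves, from three independent experiments each run in triplicate.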"}, "Mus musculus": {"system": "Mus musculus", "assay": "Toxicity in BALB/C nude mouse xenografted with human HepG2 cells at 6 to 12 mg/kg, ip administered every 2 days for 16 days", "type": "organism-based", "conditions": "in vivo", "summary_of_the_method": "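Male BALB/C nude mice with HepG2 flank xenografts, n = 6/group. Given ip 6 or 12 mg/kg every 2 days in 5% DMSO/saline; vehicle and HCPT 6 mg/kg as controls. Clinical signs, food intake and body weight monitored; tumour size and weight measured three times weekly.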"}, "T-24 [9]": {"system": "T-24", "assay": "Antiproliferative activity against human T24 cells harboring p53 siRNA up to 5 uM after 48 hrs by MTT assay", "type": "functional, cell-based", "summary_of_the_method": "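T24 cells pre-exposed to p53-siRNA or scrambled RNA for 24 h, then treated with a concentration series for 48 h. Proliferation measured by MTT read at 490 nm, expressed as % of control absorbance.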"}, "T-24 [10]": {"system": "T-24", "assay": "Induction of apoptosis in human T24 cells assessed as apoptotic inducing factor translocation from mitochondria to nucleus at 1 to 10 uM after 48 hrs by Hoechst 33258 staining based fluorescence confocal microscopic analysis", "type": "functional, cell-based", "summary_of_the_method": "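T24 cells on glass slides, treated for 48 h. Fixed in 4% paraformaldehyde, permeabilised with 1% Triton X-100, nuclei stained with Hoechst 33258 (final 0.5 μg/mL). Imaged by confocal fluorescence microscopy.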"}, "DU-145": {"system": "DU-145", "assay": "Antiproliferative activity against human DU145 cells harboring p53 mutant by MTT assay", "type": "functional, cell-based", "summary_of_the_method": "as §3"}, "T-24 [11]": {"system": "T-24", "assay": "Antitumor activity against human T24 cells xenografted in BALB/C nude mouse assessed as tumor growth inhibition at 6 mg/kg, ip administered every 2 days for 16 days relative to control", "type": "functional", "conditions": "T-24, ip, read-out: TGI"}, "T-24 [12]": {"system": "T-24", "assay": "Induction of apoptosis in human T24 cells assessed as necrotic cells at 1 uM by Annexin V-FITC/propidium iodide based flow cytometric analysis (reference value: 8.53%)", "type": "functional"}, "MGC-803": {"system": "MGC-803", "assay": "Antiproliferative activity against human MGC803 cells by MTT assay", "type": "functional, cell-based", "summary_of_the_method": "as §3"}, "T-24 [13]": {"system": "T-24", "assay": "Induction of apoptosis in human T24 cells assessed as necrotic cells at 10 uM by Annexin V-FITC/propidium iodide based flow cytometric analysis (reference value: 8.53%)", "type": "functional"}, "[14]": {"target": "Cellular tumor antigen p53 (Homo sapiens) (UniProt P04637)", "assay": "Activation of p53 in human T24 cells assessed as increase in p21 protein expression after 24 hrs by Western blot analysis", "type": "cell-based"}, "[15]": {"target": "Cellular tumor antigen p53 (Homo sapiens) (UniProt P04637)", "assay": "Activation of p53 in human T24 cells assessed as increase in p21 level up to 10 uM after 24 hrs by Western blot analysis", "type": "cell-based", "summary_of_the_method": "(§4)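 T24 cells, 3 × 10^5 per well, grown to 85−95% confluence, then exposed to 0−10 μM for 24 h. Whole-cell extracts in sample buffer run on SDS-polyacrylamide gels and transferred to nitrocellulose. Blots probed with primary antibodies and AP-linked anti-rabbit IgG, detected by ECL. Blots stripped and reprobed for β-actin as loading control.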"}, "J82 [16]": {"system": "J82", "assay": "Cell cycle arrest in human J82 cells assessed as accumulation at G2 phase at 1 uM after 48 hrs by propidium iodide staining based FACS analysis (reference value: 10.92 %)", "type": "functional", "summary_of_the_method": "as §1"}, "T-24 [17]": {"system": "T-24", "assay": "Cell cycle arrest in human T24 cells assessed as accumulation at S/G2 phase at 1 to 10 uM after 48 hrs by propidium iodide staining based FACS analysis", "type": "functional", "summary_of_the_method": "as §1"}, "J82 [18]": {"system": "J82", "assay": "Cell cycle arrest in human J82 cells assessed as accumulation at S phase at 1 uM after 48 hrs by propidium iodide staining based FACS analysis (reference value: 46.79 %)", "type": "functional", "summary_of_the_method": "as §1"}, "T-24 [19]": {"system": "T-24", "assay": "Antiproliferative activity against human T24 cells by MTT assay", "type": "functional, cell-based", "summary_of_the_method": "as §3"}, "T-24 [20]": {"system": "T-24", "assay": "Induction of apoptosis in human T24 cells assessed as increase in […] level up to 10 uM after 24 hrs by Western blot analysis", "type": "functional, cell-based", "summary_of_the_method": "as §2"}, "T-24 [21]": {"system": "T-24", "assay": "Effect on cell cycle distribution in human T24 cells assessed as late apoptotic cells at 5 uM after 1 hr by Annexin V-FITC/propidium iodide staining based FACS analysis relative to control", "type": "functional"}, "T-24 [22]": {"system": "T-24", "assay": "Antitumor activity against human T24 cells xenografted in BALB/C nude mouse assessed as tumor growth inhibition at 12 mg/kg, ip administered every 2 days for 16 days relative to control", "type": "functional", "conditions": "T-24, ip, read-out: TGI"}, "T-24 [23]": {"system": "T-24", "assay": "Effect on cell cycle distribution in human T24 cells assessed as live cells at 5 uM after 1 hr by Annexin V-FITC/propidium iodide staining based FACS analysis (reference value: 98.3%)", "type": "functional"}, "T-24 [24]": {"system": "T-24", "assay": "Induction of DNA damage in human T24 cells assessed as gammaH2AX level up to 10 uM by immunoblot analysis", "type": "functional, cell-based"}, "T-24 [25]": {"system": "T-24", "assay": "Effect on Bcl-2 expression in human T24 cells up to 10 uM after 24 hrs by Western blot analysis", "type": "functional, cell-based", "summary_of_the_method": "as §4"}},
  "note": "Activity calls are given as the source filed them. No cut-off for these calls is given here.",
  "data": [
    {"smiles": "CN(C)CCNc1nn2c(=O)c3cc(Br)ccc3nc2c2ccccc12", "values": [
      {"measurement": "Activity", "setting": "T-24 [1]", "value": 13.4, "unit": "%"},
      {"measurement": "Activity", "setting": "T-24 [2]", "value": "Active"},
      {"measurement": "Activity", "setting": "T-24 [3]", "value": 50, "unit": "%"},
      {"measurement": "Activity", "setting": "T-24 [4]", "value": 26.4, "unit": "%"},
      {"measurement": "Activity", "setting": "[5]", "value": "Active"},
      {"measurement": "Activity", "setting": "T-24 [6]", "value": "Active"},
      {"measurement": "Activity", "setting": "T-24 [7]", "value": "Dose-dependent effect"},
      {"measurement": "Activity", "setting": "T-24 [8]", "value": 86.6, "unit": "%"},
      {"measurement": "IC50", "setting": "NCI-H460", "value": 5.03, "unit": "µM"},
      {"measurement": "Activity", "setting": "Mus musculus", "value": "Non-Toxic"},
      {"measurement": "Activity", "setting": "T-24 [9]", "value": "inactive"},
      {"measurement": "Activity", "setting": "T-24 [10]", "value": "Active"},
      {"measurement": "Activity", "setting": "DU-145", "value": "inactive"},
      {"measurement": "inhibition in vivo at 6 mg/kg", "setting": "T-24 [11]", "value": 44.8, "unit": "%"},
      {"measurement": "Activity", "setting": "T-24 [12]", "value": 6.77, "unit": "%"},
      {"measurement": "IC50", "setting": "MGC-803", "value": 4.29, "unit": "µM"},
      {"measurement": "Activity", "setting": "T-24 [13]", "value": 8.1, "unit": "%"},
      {"measurement": "Activity", "setting": "[14]", "value": "Dose-dependent effect"},
      {"measurement": "Activity", "setting": "[15]", "value": "Active"},
      {"measurement": "Activity", "setting": "J82 [16]", "value": 12, "unit": "%"},
      {"measurement": "Activity", "setting": "T-24 [17]", "value": "Active"},
      {"measurement": "Activity", "setting": "J82 [18]", "value": 39.51, "unit": "%"},
      {"measurement": "IC50", "setting": "T-24 [19]", "value": 3.09, "unit": "µM"},
      {"measurement": "Activity", "setting": "T-24 [20]", "value": "Active"},
      {"measurement": "Activity", "setting": "T-24 [21]", "value": 0, "unit": "%"},
      {"measurement": "inhibition in vivo at 12 mg/kg", "setting": "T-24 [22]", "value": 54.2, "unit": "%"},
      {"measurement": "Activity", "setting": "T-24 [23]", "value": 89.4, "unit": "%"},
      {"measurement": "Activity", "setting": "T-24 [24]", "value": "inactive"},
      {"measurement": "Activity", "setting": "T-24 [25]", "value": "inactive"}
    ]}
  ]
}
